Source: PubChem
Rows were chosen to be rich in hits. Some 2% of all compounds tested hit in one or more screens of this group.
RanGTP-Imp inh – disruptors of Ran-importin-beta complex formation – biochemical, FRET, CFP-Ran, YFP-importin-beta, homogeneous, primary screen | cell-free CFP-Ran/YFP-importin-beta FRET ratio | inhibition, % (no concentration beside the values) | actives 1.1% (n = 300,000) | AID 2216;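 active means more than half of the replicate wells show a fall in the fluorescence ratio signal beyond about 16%, limit read from the data, passing the limit was not always enough; inconclusive means exactly half of the replicate wells pass the set limit; inactive means fewer than half of replicates pass the limit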
MEX-5 binding – C. elegans MEX-5 TCR-2 RNA binding activity | actives 0.38% (n = 300,000) | Q9XUB2 | activity score (negative = inhibition of binding), % at 10 µM | MEX-5/FITC-TCR2 RNA binding, fluorescence polarization; active compounds read low;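 active means inhibition past about -25% in most replicates, and total fluorescence under double the plate's negative control median, limit read from the data; inconclusive means replicates evenly split on the limit, or fluorescence at least double controls; inactive means too little inhibition in most replicates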
EBV gp42 block – inhibitors of Epstein-Barr virus glycoprotein 42 | inhibition, % (tested at 21.74 µM) | Fluorescence polarization binding assay, mP read-out | actives 0.42% (n = 220,000) | Q1HVG2
Target sequence (Q1HVG2 whole entry, looked up): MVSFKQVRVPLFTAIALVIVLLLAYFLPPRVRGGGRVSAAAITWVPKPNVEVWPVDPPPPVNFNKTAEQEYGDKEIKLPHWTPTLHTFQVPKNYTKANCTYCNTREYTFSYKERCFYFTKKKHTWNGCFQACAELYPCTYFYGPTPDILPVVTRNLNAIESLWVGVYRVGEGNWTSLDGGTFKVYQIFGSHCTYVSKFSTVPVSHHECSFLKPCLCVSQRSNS
PKD1 inh – blocks activity of human protein kinase D1; Q15139; PKD1 kinase fluorescence polarization assay; inhibition, % (no concentration beside the values); actives 0.056% (n = 200,000); AID 797
Runt-CBFb FRET – Runt domain-CBFb interaction inhibition; Q01196+Q13951; Cerulean-Runt/Venus-CBFb FRET ratio 530/480, 1 h; inhibition, % at 20 µM; actives 0.46% (n = 220,000);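 active means inhibition over about 50% at 20 µM in the single-dose screen, limit read from the data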
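Assay system: Cerulean-Runt domain / Medium: Tris 50 mM pH 7.5, KCl, K2SO4, 0.01% BSA / Timing: protein complex preformed 1 h, compound exposure 1 h, room temperature, dark / Measured by: FRET, excitation 422 nm, emission at 530 and 480 nm / Evaluation: loss of energy transfer signal / Control set: 5 µM unlabeled CBFb as full-inhibition high control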
Runt-SMMHC FRET – Runt domain-CBFb-SMMHC interaction inhibition; Cerulean-Runt/Venus-CBFb-SMMHC FRET ratio 530/480, 1 h; inhibition, % at 20 µM; AID 1434; actives 0.74% (n = 220,000); Q01196+Q13951;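 active means mean inhibition across duplicate retests at 20 µM reaching about 50%, limit read from the data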;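 further: inhibitors lower the FRET ratio by blocking Runt binding to CBFb-SMMHC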
Each line names hits and unclear results; the compound was inactive in the other large screens. Unless noted, no stated cut-off is given here; in the data, active means inhibition above about 50%; inactive means the rest.

Cc1ccc(C(=O)Nc2c3c(nn2C(C)(C)C)CS(=O)(=O)C3)cc1[N+](=O)[O-]	none (no result: EBV gp42 block, PKD1 inh, Runt-CBFb FRET, Runt-SMMHC FRET)
CC(CNS(=O)(=O)c1ccccc1)(c1ccccc1)N1CCCCC1 (stereo not drawn)	none (no result: PKD1 inh)
Cc1ccc(S(=O)(=O)c2cc3c(=O)n4ccccc4nc3n(Cc3ccco3)c2=N)cc1	RanGTP-Imp inh 104 (no result: Runt-SMMHC FRET)
N#C/C(=C\c1ccc(Cl)cc1)c1nc2ncccc2[nH]1	RanGTP-Imp inh 36
CCOc1ccccc1/C=N/NC(=O)CNC(=O)c1cccs1	none
COc1c(O)c(=O)n2c3ccccc3c3ccnc1c32	none (no result: EBV gp42 block, PKD1 inh, Runt-CBFb FRET, Runt-SMMHC FRET)
CCCC(=O)Oc1ccc2c(C)cc(=O)oc2c1	RanGTP-Imp inh inconclusive
Cn1c(/C=C/c2ccccc2)nc2ccccc21	none
CCC1OC23CCCCC2C(C#N)(C(=N)O3)C1(C#N)C#N (stereo not drawn)	RanGTP-Imp inh 27
CN(C)c1ccc(-c2nnc(-c3ccc(S(=O)(=O)C(F)F)cc3)o2)cc1	MEX-5 binding -34
Cc1ccc2nc3c(cc(C#N)c(=N)n3CC3CCCO3)c(=O)n2c1 (stereo not drawn)	none (no result: RanGTP-Imp inh, MEX-5 binding, EBV gp42 block, PKD1 inh)
CCOC(=O)c1c(S(=O)(=O)NCC(=O)Nc2ccc(F)cc2F)c(C)n(C)c1C	none (no result: EBV gp42 block, PKD1 inh, Runt-CBFb FRET, Runt-SMMHC FRET)
Cc1ccc2c(c1)C1CC(C)(O2)N(c2cccc(C(=O)NC3CCN(Cc4ccccc4)CC3)c2)C(=O)N1 (stereo not drawn)	none (no result: EBV gp42 block, PKD1 inh, Runt-CBFb FRET, Runt-SMMHC FRET)
COc1cc(N2CCCC2)c(OC)cc1/C=C(/C#N)c1cccc(F)c1	EBV gp42 block 107.9
CN(C)S(=O)(=O)c1cc(NC2CC(=O)N(c3ccc(F)cc3)C2=O)ccc1Cl (stereo not drawn)	none
CN1CCN(c2nc3ccccc3nc2C(C#N)S(=O)(=O)c2ccccc2)CC1 (stereo not drawn)	RanGTP-Imp inh 64 (no result: PKD1 inh)
Cc1nc2ccccc2c(=O)n1/N=C/c1ccc(O)c(O)c1O	MEX-5 binding -52 (no result: EBV gp42 block, PKD1 inh, Runt-CBFb FRET, Runt-SMMHC FRET)
CN1CCc2c(sc(/N=C/c3cccs3)c2C(N)=O)C1	RanGTP-Imp inh inconclusive, Runt-CBFb FRET 81, Runt-SMMHC FRET 65
N#C/C(=C\c1c[nH]c2ccccc12)C(=O)Nc1ncc(Cc2ccc(Cl)cc2Cl)s1	RanGTP-Imp inh 46
CC(C)(C)c1ccc(C(=O)Nc2cccc3ncccc23)cc1	MEX-5 binding -74 (no result: EBV gp42 block, PKD1 inh, Runt-CBFb FRET, Runt-SMMHC FRET)
COCCCNC(=O)c1ccc2nc3ccccc3c(=O)n2c1	none
CCCC1OC23CCCCC2C(C#N)(C(=N)O3)C1(C#N)C#N (stereo not drawn)	RanGTP-Imp inh 33
Cc1cccc(N2C(=O)c3cccc4c(N)ccc(c34)C2=O)c1	MEX-5 binding inconclusive (no result: EBV gp42 block, PKD1 inh, Runt-CBFb FRET, Runt-SMMHC FRET)
O=C(NC1CCCC1)c1ccc(COc2ccccc2Br)o1	none (no result: EBV gp42 block, PKD1 inh, Runt-CBFb FRET, Runt-SMMHC FRET)
Brc1ccc(C2=CC(c3cccs3)n3ncnc3N2)cc1 (stereo not drawn)	MEX-5 binding -51.0, EBV gp42 block 161.3
CC(=O)Oc1ccc(-c2cc3ccccc3oc2=O)cc1	none (no result: EBV gp42 block, PKD1 inh, Runt-CBFb FRET, Runt-SMMHC FRET)
CCCCn1c(N)c(Br)c(=O)[nH]c1=O	none (no result: PKD1 inh)
CC(=O)Oc1ccc(-c2cc3c(OC(C)=O)cc(OC(C)=O)cc3oc2=O)cc1	RanGTP-Imp inh 123 (no result: EBV gp42 block, PKD1 inh, Runt-CBFb FRET, Runt-SMMHC FRET)
CCc1ccc(NC(=O)COC(=O)c2ccc(Cl)c(S(=O)(=O)N3CCCCCC3)c2)cc1	none
CCCCN1C(=O)/C(=C/C=C2\N(C)c3ccccc3C2(C)C)SC1=S	EBV gp42 block active (no result: MEX-5 binding)
OCCCc1nc2n(n1)C(c1cccs1)C=C(c1ccc(Br)cc1)N2 (stereo not drawn)	MEX-5 binding -68.3, EBV gp42 block 140.7
Cc1ccc(C(=O)NCCc2nnc3ccc(SCC(=O)N4CCCCC4)nn23)cc1	none (no result: EBV gp42 block, PKD1 inh, Runt-CBFb FRET, Runt-SMMHC FRET)
N#CC(c1nc2ccccc2nc1N1CCCC1)S(=O)(=O)c1cccs1 (stereo not drawn)	none
N#Cc1c(Cl)nc(SCc2ccccc2)nc1-c1ccccc1	Runt-CBFb FRET 113 (no result: RanGTP-Imp inh, MEX-5 binding)
Cc1ccc(S(=O)(=O)N2CCN(C(=O)COC(=O)CCOc3ccc(C(C)(C)C)cc3)CC2)cc1	none (no result: EBV gp42 block, PKD1 inh, Runt-CBFb FRET, Runt-SMMHC FRET)
CCn1nc(NC(=O)c2ccccn2)c2cc3cc(C)ccc3nc21	RanGTP-Imp inh 89, Runt-SMMHC FRET 82
Cc1cc(=O)oc2cc(OCC(=O)N/N=C/c3cc([N+](=O)[O-])ccc3O)ccc12	EBV gp42 block 92
Cc1nnsc1C(=O)NNC(=O)c1cccc2ccccc12	none (no result: PKD1 inh)
COC(=O)CSc1nc2sc3c(c2c(=O)n1C1CCCCC1)CCN(C)C3	RanGTP-Imp inh 26.3
